Data from publication PMC4076525 (The Journal of General Physiology, 2014).

Legend:
[1] = target: T1, FepA (Escherichia coli, UniProt P05825); settings: ref Newton et al., 1999; Annamalai et al., 2004; cited from earlier work
T1 sequence (P05825 23-746): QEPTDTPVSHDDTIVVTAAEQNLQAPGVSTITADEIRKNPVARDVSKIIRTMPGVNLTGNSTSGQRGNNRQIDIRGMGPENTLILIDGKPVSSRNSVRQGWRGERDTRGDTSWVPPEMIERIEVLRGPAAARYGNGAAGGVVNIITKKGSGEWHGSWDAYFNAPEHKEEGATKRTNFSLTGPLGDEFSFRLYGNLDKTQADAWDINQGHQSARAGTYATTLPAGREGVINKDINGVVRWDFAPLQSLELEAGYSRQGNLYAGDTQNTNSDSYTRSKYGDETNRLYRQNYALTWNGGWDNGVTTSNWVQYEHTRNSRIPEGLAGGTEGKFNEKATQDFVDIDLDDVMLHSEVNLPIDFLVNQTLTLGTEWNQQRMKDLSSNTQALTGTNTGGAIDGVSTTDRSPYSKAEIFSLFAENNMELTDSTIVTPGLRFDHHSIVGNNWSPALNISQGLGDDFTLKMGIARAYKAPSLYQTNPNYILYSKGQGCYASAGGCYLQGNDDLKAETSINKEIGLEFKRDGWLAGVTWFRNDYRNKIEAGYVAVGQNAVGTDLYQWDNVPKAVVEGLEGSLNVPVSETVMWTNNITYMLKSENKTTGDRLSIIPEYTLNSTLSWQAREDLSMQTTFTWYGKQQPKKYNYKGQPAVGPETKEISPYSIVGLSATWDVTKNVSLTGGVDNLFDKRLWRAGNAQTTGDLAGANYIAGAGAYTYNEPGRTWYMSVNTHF

[2] = Extent of FeEnt-induced quenching of FM fluorescence in live cells; type: cell-based, Escherichia coli; settings: 10 nM FeEnt, 2.5 × 10^7 cells/ml, FM-labeled mutants
How it was run: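 Hosts were tonB+ ΔfepA or ΔtonB ΔfepA E. coli expressing plasmid-borne Cys-substituted FepA, grown in iron-deficient MOPS medium to late log. 10^10 cells were labeled with 5 µM fluorescein-5-maleimide in 50 mM Na2HPO4, 0.9% NaCl, pH 6.5, for 5 min at 37°C. Labeling was quenched with β-mercaptoethanol, and cells were resuspended in PBS with 0.4% glucose. FeEnt was added to 2.5 × 10^7 cells in 3 ml, stirred at 2°C, with emission read at 520 nm.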

[3] = Rapid-mixing stopped-flow FM quenching during FeEnt binding, live bacteria; design: species or system Escherichia coli; settings: live bacteria expressing FepAT216C-FM
How it was run: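 Live, highly fluorescein-maleimide-labeled bacteria expressing the Cys-substituted FepA were rapid-mixed with FeEnt in a stopped-flow chamber, with emission quenching recorded at 520 nm. Rate constants, with standard errors, came from exponential decay fits (A(t) = A0e^−kt + offset). Half-times were calculated as −ln 0.5/k.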

[4] = Rapid-mixing stopped-flow FM quenching during FeEnt binding, OM fragments; design: species or system Escherichia coli; settings: biphasic decay

O=C(N[C@H]1COC(=O)[C@@H](NC(=O)c2cccc([O-])c2[O-])COC(=O)[C@@H](NC(=O)c2cccc([O-])c2[O-])COC1=O)c1cccc([O-])c1[O-].[Fe+3] [FeEnt, ferric enterobactin]
FeEnt turnover number [1]: ~0.03 s⁻¹

B1: T216C (protein, UniProt P05825 23-746, looked up, variant T216C)
Ferrienterobactin receptor: QEPTDTPVSHDDTIVVTAAEQNLQAPGVSTITADEIRKNPVARDVSKIIRTMPGVNLTGNSTSGQRGNNRQIDIRGMGPENTLILIDGKPVSSRNSVRQGWRGERDTRGDTSWVPPEMIERIEVLRGPAAARYGNGAAGGVVNIITKKGSGEWHGSWDAYFNAPEHKEEGATKRTNFSLTGPLGDEFSFRLYGNLDKTQADAWDINQGHQSARAGCYATTLPAGREGVINKDINGVVRWDFAPLQSLELEAGYSRQGNLYAGDTQNTNSDSYTRSKYGDETNRLYRQNYALTWNGGWDNGVTTSNWVQYEHTRNSRIPEGLAGGTEGKFNEKATQDFVDIDLDDVMLHSEVNLPIDFLVNQTLTLGTEWNQQRMKDLSSNTQALTGTNTGGAIDGVSTTDRSPYSKAEIFSLFAENNMELTDSTIVTPGLRFDHHSIVGNNWSPALNISQGLGDDFTLKMGIARAYKAPSLYQTNPNYILYSKGQGCYASAGGCYLQGNDDLKAETSINKEIGLEFKRDGWLAGVTWFRNDYRNKIEAGYVAVGQNAVGTDLYQWDNVPKAVVEGLEGSLNVPVSETVMWTNNITYMLKSENKTTGDRLSIIPEYTLNSTLSWQAREDLSMQTTFTWYGKQQPKKYNYKGQPAVGPETKEISPYSIVGLSATWDVTKNVSLTGGVDNLFDKRLWRAGNAQTTGDLAGANYIAGAGAYTYNEPGRTWYMSVNTHF
Quenching of FM emissions by FeEnt binding [2]: > 60% | k (SE), rate of FM quenching [3]: 1.08 (0.08) s^−1

B2: S271C (protein, UniProt P05825 23-746, looked up, variant S271C)
Ferrienterobactin receptor: QEPTDTPVSHDDTIVVTAAEQNLQAPGVSTITADEIRKNPVARDVSKIIRTMPGVNLTGNSTSGQRGNNRQIDIRGMGPENTLILIDGKPVSSRNSVRQGWRGERDTRGDTSWVPPEMIERIEVLRGPAAARYGNGAAGGVVNIITKKGSGEWHGSWDAYFNAPEHKEEGATKRTNFSLTGPLGDEFSFRLYGNLDKTQADAWDINQGHQSARAGTYATTLPAGREGVINKDINGVVRWDFAPLQSLELEAGYSRQGNLYAGDTQNTNSDCYTRSKYGDETNRLYRQNYALTWNGGWDNGVTTSNWVQYEHTRNSRIPEGLAGGTEGKFNEKATQDFVDIDLDDVMLHSEVNLPIDFLVNQTLTLGTEWNQQRMKDLSSNTQALTGTNTGGAIDGVSTTDRSPYSKAEIFSLFAENNMELTDSTIVTPGLRFDHHSIVGNNWSPALNISQGLGDDFTLKMGIARAYKAPSLYQTNPNYILYSKGQGCYASAGGCYLQGNDDLKAETSINKEIGLEFKRDGWLAGVTWFRNDYRNKIEAGYVAVGQNAVGTDLYQWDNVPKAVVEGLEGSLNVPVSETVMWTNNITYMLKSENKTTGDRLSIIPEYTLNSTLSWQAREDLSMQTTFTWYGKQQPKKYNYKGQPAVGPETKEISPYSIVGLSATWDVTKNVSLTGGVDNLFDKRLWRAGNAQTTGDLAGANYIAGAGAYTYNEPGRTWYMSVNTHF
k (SE), second kinetic phase [4]: 0.31 (0.04) s^−1
